Measured values gathered from unrelated publications.
Protocols differ between the studies behind these lines.
Target: RAF proto-oncogene serine/threonine-protein kinase (RAF1, Homo sapiens, UniProt P04049)

SMILES | assay | conditions | remaining binding [%]
Cc1c(C(=O)O)cc(-c2ccc(C3CCNCC3)cc2)c2ccc(-c3ccc(C(F)(F)F)cc3)cc12 | binding, competition with immobilised ligand | 1 µM | 80
COc1ccnn2ncc(-c3ccnc(N(C)C)n3)c12 | binding | 1 µM | 100
C=CC(=O)N1CCC(C(=O)NCC(=O)N2CCN(c3nc(-c4cnc(N)nc4C(F)F)nc(N4CCOCC4)n3)CC2)CC1 | binding, competition with immobilised ligand | 1 µM | 93
CN(C)c1nccc(-c2cnn3ncccc23)n1 | binding | 1 µM | 100
O=C(c1ccc(Nc2ncc(Cl)c(-c3ccc(Cl)s3)n2)cc1)N1CCC(N2CCCC2)CC1 | binding, competition with immobilised ligand | 1 µM | 45
N[C@H]1CCN(c2nccc(-c3cnn4ncccc34)n2)C1 | binding | 1 µM | 100
COc1ncc2cc3ccccc3nc2c1C#N | cell-free assay, competition with immobilised ligand | 5 µM | 93
CC(=O)C1=C(C)N(c2cccc(C(F)(F)F)c2)C(=O)N[C@@H]1c1ccc(C#N)nc1 | cell-free assay, competition with immobilised ligand | 1 µM | 100
FC(F)(F)Oc1cccc(-c2cnc3ccc(-c4ccncc4)nn23)c1 | cell-free assay, competition with immobilised ligand | 5 µM | 71
C[C@H]1CCN(c2nccc(-c3cnn4ncccc34)n2)C1 | binding | 1 µM | 90
CC(C)(O)c1cncc(-c2nc3ccc(F)cc3n2C2CC2)c1 | cell-free assay, competition with immobilised ligand | 1 µM | 83
Cc1cnc(Nc2ccc(C(=O)N3CCC(N4CCCC4)CC3)cc2)nc1-c1cc2ccccc2s1 | binding, competition with immobilised ligand | 1 µM | 60
C[C@@H]1CN(c2ccc3ncc(-c4ccc5[nH]nc(C6CC6)c5c4)n3n2)C[C@H](C)O1 | binding, competition with immobilised ligand | 50 nM | 100
CNC(=O)Nc1ccc2c(c1)[C@@]1(CC2)OC(=O)N(CC(=O)N(Cc2ccc(F)cc2)[C@@H](C)C(F)(F)F)C1=O | cell-free assay, competition with immobilised ligand | 1 µM | 100
O=C(Nc1c[nH]nc1C(=O)NC1CCNCC1)c1cc(F)cc(F)c1 | binding, competition with immobilised ligand | 1 µM | 100
c1cnn2ncc(-c3ccnc(N4CCC45COC5)n3)c2c1 | binding | 1 µM | 73
CN(c1ccnc(CNc2nc(Nc3ccc4c(c3)CC(=O)N4)ncc2C(F)(F)F)n1)S(C)(=O)=O | cell-free assay, competition with immobilised ligand | 1 µM | 85
COc1cnc(Nc2cccc(S(N)(=O)=O)c2)nc1N1CCN(c2ccccc2)CC1 | binding, competition with immobilised ligand | 1 µM | 100
CCC(=O)N[C@@H]1CC[C@H](C(=O)N(C)c2ccc(-c3nc4ccccc4o3)cc2)C1 | cell-free assay, competition with immobilised ligand | 1 µM | 94
CC1CCCN1c1nccc(-c2cnn3ncccc23)n1 (stereo not drawn) | binding | 1 µM | 100
Nc1ncc2c(n1)-c1c([nH]c3ccc(C#CC4CC4)cc13)CCCC2 | binding, competition with immobilised ligand | 1 µM | 79
O=C(NCCCN1CCOCC1)c1ccc(Nc2ncc(Cl)c(-c3ccc(Cl)s3)n2)cc1 | binding, competition with immobilised ligand | 1 µM | 89
Cn1nc(C(=O)NCc2ccc(C(=O)O)cc2)cc1-c1ccc2[nH]ccc2c1 | cell-free assay, competition with immobilised ligand | 0.1 µM | 70
CCN1CCN(Cc2ccc(C(=O)Nc3ccc(C)c(Oc4ccc5c(c4)CC(=O)N5)c3)cc2C(F)(F)F)CC1 | binding, competition with immobilised ligand | 1 µM | 95
